Test results: publication PMC2174413 (Environmental Health Perspectives, 2007)

Assays:
[1] = target: T1, human DHEA sulfotransferase (SULT 2A1) (Homo sapiens, UniProt Q06520); experiment: Inhibition of sulfation of tritiated DHEA by SULT 2A1 in human liver cytosol; format: biochemical
T1 sequence (Q06520 1-285): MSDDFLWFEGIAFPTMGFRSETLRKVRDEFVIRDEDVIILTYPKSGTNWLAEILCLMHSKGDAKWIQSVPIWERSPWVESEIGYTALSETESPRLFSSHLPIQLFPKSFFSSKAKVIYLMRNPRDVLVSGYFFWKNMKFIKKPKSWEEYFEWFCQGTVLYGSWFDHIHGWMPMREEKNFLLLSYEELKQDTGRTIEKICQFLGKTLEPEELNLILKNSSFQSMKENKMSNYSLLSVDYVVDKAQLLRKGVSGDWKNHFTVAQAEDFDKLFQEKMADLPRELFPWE

[2] = system: 3′-phosphoadenosine 5′-phosphosulfate synthase 1 (PAPSS1) mRNA; experiment: Real-time RT-PCR of PAPSS1 steady-state mRNA in treated TE 671 cells; format: cell-based, human; conditions: 24 hr, 0.005–0.5 μM, ΔΔCt method, HPRT1 internal standard
Outline: (§1)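 TE 671 cells were pre-grown 72 hr in phenol red–free DMEM, plated at 4 ×10⁴ cells/well in 10% dialyzed FCS medium, equilibrated 24 hr, and dosed 24 hr (DMSO carrier, quadruplicate per dose). Total RNA (1 μg) was reverse-transcribed with poly T primers for 60 min at 42°C. SYBR Green qPCR used 60°C annealing, 44 cycles and a melt curve, with samples in quadruplicate; mean ± SE.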

[3] = system: sulfite oxidase (SUOX) mRNA; experiment: Real-time RT-PCR of SUOX steady-state mRNA in treated TE 671 cells; format: cell-based, human; conditions: 24 hr, 0.005–0.5 μM, ΔΔCt method, HPRT1 internal standard
Outline: as §1

[4] = system: cysteine dioxygenase type I (CDO1) mRNA; experiment: Real-time RT-PCR of CDO1 steady-state mRNA in treated TE 671 cells; format: cell-based, human; conditions: 24 hr, 0.005–0.5 μM, ΔΔCt method, HPRT1 internal standard
Outline: as §1

SULT 2A1 = conditions: read-out: Km of SULT 2A1 for DHEA; ref Chang et al. 2001; cited from earlier work

Compound `CCCCOC(=O)c1ccccc1C(=O)OCCCC` [Dibutyl phthalate, dibutyl phthalate] has a Ki [1] of 21.5 ± 1.4 µM.

With `CCCCC(CC)COC(=O)c1ccccc1C(=O)OCC(CC)CCCC` (stereo not drawn) [bis(2-ethylhexyl)phthalate] the “PAPSS1 mRNA expression level relative to undosed control” value [2] was “significant dose-dependent decreases” and the “SUOX mRNA expression level relative to undosed control” value [3] was “significant dose-dependent decreases”.

With bisphenol A dimethacrylate the “PAPSS1 mRNA expression level relative to undosed control” value [2] was “decreased in a dose-dependent manner”, the “CDO1 mRNA expression level relative to undosed control” value [4] was “did not affect” and the “SUOX mRNA expression level relative to undosed control” value [3] was “decreased in a dose-dependent manner”.

For `C[C@]12CC[C@H](O)CC1=CC[C@@H]1[C@@H]2CC[C@]2(C)C(=O)CC[C@@H]12` [DHEA, dehydroepiandrosterone], the Km (SULT 2A1) is listed as ~2 µM.

In the case of `Oc1ccc(Cl)cc1Cl` [2,4-dichlorophenol], the “PAPSS1 mRNA expression level relative to undosed control” value [2] is reported as “did not show significant decreases”, the “CDO1 mRNA expression level relative to undosed control” value [4] is reported as “did not show significant decreases” and the “SUOX mRNA expression level relative to undosed control” value [3] is reported as “did not show significant decreases”.

In the case of `Cc1cc(O)ccc1Cl` [4-chloro-3-methylphenol], the “PAPSS1 mRNA expression level relative to undosed control” value [2] is reported as “did not show significant decreases”, the “CDO1 mRNA expression level relative to undosed control” value [4] is reported as “did not show significant decreases” and the “SUOX mRNA expression level relative to undosed control” value [3] is reported as “did not show significant decreases”.

`CC(C)(C)CC(C)(C)c1ccc(O)cc1` [4-tert-Octylphenol, 4-tert-octylphenol] gave a Ki [1] of 2.8 ± 0.1 µM.

For `CC(C)CCCCCCCOC(=O)c1ccccc1C(=O)OCCCCCCCC(C)C` [Diisodecyl phthalate, diisodecyl phthalate], the “PAPSS1 mRNA expression level relative to undosed control” value [2] was “clear decreasing trend”.

With `CCCCCCCCCc1ccc(O)cc1` [4-n-Nonylphenol, 4-n-nonylphenol] the Ki [1] was 10.5 ± 0.6 µM and the “PAPSS1 mRNA expression level relative to undosed control” value [2] was “very significant dose-dependent decrease”.

For `CC(C)(c1ccc(O)cc1)c1ccc(O)cc1` [Bisphenol A, bisphenol A], the Ki [1] was 16.3 ± 0.8 µM.
